Measured values from ChEMBL document CHEMBL4014344, “Discovery of the Soluble Guanylate Cyclase Stimulator Vericiguat (BAY 1021189) for the Treatment of Chronic Heart Failure” (J Med Chem, 2017).
Active and inactive are the calls of the source. The rule behind the calls is not given here.

How the values were obtained:
[1] = biological target: Cytochrome P450 2C9 (Homo sapiens, UniProt P11712); assay: Inhibition of human liver microsomes CYP2C9 using diclofenac as substrate; format: ADME
[2] = test system: Rattus norvegicus; assay: Antihypertensive activity in L-NAME-treated renin transgenic rat co-expressing RenTG(mRRen2)27 assessed as reduction in heart hypertrophy in right ventricle administered qd via oral gavage up to 21 days relative to control; format: functional
In short: (§1)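 Renin transgenic RenTG(mRRen2)27 male rats, 8 weeks old, on L-NAME drinking water (50 mg/L). Dosed by gavage qd with placebo (n = 20) or 3 or 10 mg/kg/day (n = 15 each). At day 22 animals were anesthetized and sacrificed, and left and right ventricles were dissected and weighed for hypertrophy. Unpaired t test versus placebo.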

[3] = Oral bioavailability in Wistar rat administered via oral gavage after 24 hrs by LC-MS analysis; format: ADME, organism-based; details: in vivo
In short: (§2)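 Male Wistar rats and female beagle dogs. iv in plasma/DMSO (rat) or H2O/PEG 400/EtOH (dog). Oral gavage in H2O/PEG 400/EtOH for both. Rats jugular-catheterised ≥1 d before dosing. Usually >10 blood samples, at least two after 24 h. Plasma quantified by LC-MS with internal standard. CL, t1/2, Vss and F calculated from plasma curves. Blood clearance via blood/plasma ratio (20 min blood incubation).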

[4] = test system: Rattus norvegicus; assay: Antihypertensive activity in L-NAME-treated renin transgenic rat co-expressing RenTG(mRRen2)27 assessed as reduction in systolic blood pressure increase at 3 to 10 mg/kg, administered qd via oral gavage up to 21 days; format: functional, organism-based
In short: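 Male RenTG(mRRen2)27 rats, 8 weeks old, given L-NAME in drinking water (50 mg/L) throughout. Randomised to placebo (2 mL/kg qd, n = 20) or 3 and 10 mg/kg/day po by gavage qd (n = 15 per group). Tail-cuff blood pressure on day 0, 7, 14 and 21. Plasma taken at day 22 end. Unpaired t test, mean ± SEM.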

[5] = biological target: T1, Cytochrome P450 2B6 (Homo sapiens, UniProt P20813); assay: Inhibition of human liver microsomes CYP2B6 using bupropion as substrate; format: ADME
T1 sequence (P20813 whole entry): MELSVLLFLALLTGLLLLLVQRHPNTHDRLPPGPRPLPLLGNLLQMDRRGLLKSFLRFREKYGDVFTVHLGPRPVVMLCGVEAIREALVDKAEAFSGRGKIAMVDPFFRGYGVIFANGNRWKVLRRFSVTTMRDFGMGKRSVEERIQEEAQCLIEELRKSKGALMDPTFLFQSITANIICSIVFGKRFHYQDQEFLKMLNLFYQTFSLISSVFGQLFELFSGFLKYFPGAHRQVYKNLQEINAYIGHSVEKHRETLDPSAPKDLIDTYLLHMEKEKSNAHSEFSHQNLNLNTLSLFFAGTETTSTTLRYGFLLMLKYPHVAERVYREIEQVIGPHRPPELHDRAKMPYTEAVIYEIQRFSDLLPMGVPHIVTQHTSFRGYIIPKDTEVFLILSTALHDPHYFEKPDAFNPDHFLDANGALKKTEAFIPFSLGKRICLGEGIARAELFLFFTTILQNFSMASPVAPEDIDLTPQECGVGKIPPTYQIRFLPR

[6] = Clearance in iv dosed Wistar rat blood after 24 hrs by LC-MS analysis; format: ADME, organism-based; details: whole blood; in short: as §2
[7] = test system: Rattus norvegicus; assay: Antihypertensive activity in L-NAME-treated renin transgenic rat co-expressing RenTG(mRRen2)27 assessed as reduction in heart hypertrophy in left ventricle administered qd via oral gavage up to 21 days; format: functional; in short: as §1
[8] = Volume of distribution at steady state in iv dosed Beagle dog after 24 hrs by LC-MS analysis; format: ADME, organism-based, Canis lupus familiaris; details: in vivo, read-out: Vdss; in short: as §2
[9] = Inhibition of phenylephrine-induced contractions in dog femoral vein after 15 to 20 mins post phenylephrine-induced contraction; format: functional, tissue-based, Canis lupus familiaris
[10] = biological target: Cytochrome P450 3A4 (Homo sapiens, UniProt P08684); assay: Inhibition of human liver microsomes CYP3A4 using midazolam as substrate preincubated with compound followed by substrate addition; format: ADME
[11] = biological target: T2, Cytochrome P450 2C8 (Homo sapiens, UniProt P10632); assay: Inhibition of human liver microsomes CYP2C8 using amodiaquine as substrate; format: ADME
T2 sequence (P10632 whole entry): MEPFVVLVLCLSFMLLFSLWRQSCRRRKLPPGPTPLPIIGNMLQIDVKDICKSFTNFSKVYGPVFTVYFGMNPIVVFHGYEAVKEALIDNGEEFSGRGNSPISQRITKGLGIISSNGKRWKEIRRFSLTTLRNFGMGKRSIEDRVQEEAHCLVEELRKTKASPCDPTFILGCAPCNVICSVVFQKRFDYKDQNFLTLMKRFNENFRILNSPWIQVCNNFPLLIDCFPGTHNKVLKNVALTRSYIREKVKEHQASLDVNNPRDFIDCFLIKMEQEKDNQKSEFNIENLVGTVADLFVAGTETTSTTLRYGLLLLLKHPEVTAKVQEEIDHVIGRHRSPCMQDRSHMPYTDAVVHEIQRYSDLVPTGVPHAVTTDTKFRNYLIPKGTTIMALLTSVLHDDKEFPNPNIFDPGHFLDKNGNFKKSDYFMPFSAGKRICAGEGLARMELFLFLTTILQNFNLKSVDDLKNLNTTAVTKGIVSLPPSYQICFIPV

[12] = biological target: Cytochrome P450 2D6 (Homo sapiens, UniProt P10635); assay: Inhibition of human liver microsomes CYP2D6 using dextromethorphan as substrate; format: ADME
[13] = test system: Heart; assay: Cardiotoxicity in Wistar rat assessed as effect on left ventricular diastolic pressure administered for 20 mins; format: toxicity, tissue-based
In short: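 Male Wistar rats (200−250 g) anesthetized with Narcoren 100 mg/kg ip. Excised heart Langendorff-perfused at constant flow 10 mL/min with Krebs−Henseleit buffer gassed with 95% O2/5% CO2. Values expressed as relative change from baseline before compound application.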

[14] = biological target: T3, Cytochrome P450 1A2 (Homo sapiens, UniProt P05177); assay: Inhibition of human liver microsomes CYP1A2 using phenacetin as substrate; format: ADME
T3 sequence (P05177 whole entry): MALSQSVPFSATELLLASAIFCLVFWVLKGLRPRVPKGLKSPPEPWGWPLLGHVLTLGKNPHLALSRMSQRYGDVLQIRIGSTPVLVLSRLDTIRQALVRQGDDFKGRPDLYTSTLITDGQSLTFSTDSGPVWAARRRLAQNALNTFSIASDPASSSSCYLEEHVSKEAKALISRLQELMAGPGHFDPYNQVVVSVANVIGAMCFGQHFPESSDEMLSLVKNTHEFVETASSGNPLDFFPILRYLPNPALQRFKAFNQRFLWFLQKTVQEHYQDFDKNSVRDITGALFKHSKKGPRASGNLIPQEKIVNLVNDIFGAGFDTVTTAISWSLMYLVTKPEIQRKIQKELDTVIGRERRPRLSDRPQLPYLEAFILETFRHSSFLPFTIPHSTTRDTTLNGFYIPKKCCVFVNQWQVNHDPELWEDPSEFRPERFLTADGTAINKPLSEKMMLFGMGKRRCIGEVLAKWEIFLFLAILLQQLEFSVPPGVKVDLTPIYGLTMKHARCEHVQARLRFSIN

Cytochrome P450 2C9, sequence (P11712 whole entry): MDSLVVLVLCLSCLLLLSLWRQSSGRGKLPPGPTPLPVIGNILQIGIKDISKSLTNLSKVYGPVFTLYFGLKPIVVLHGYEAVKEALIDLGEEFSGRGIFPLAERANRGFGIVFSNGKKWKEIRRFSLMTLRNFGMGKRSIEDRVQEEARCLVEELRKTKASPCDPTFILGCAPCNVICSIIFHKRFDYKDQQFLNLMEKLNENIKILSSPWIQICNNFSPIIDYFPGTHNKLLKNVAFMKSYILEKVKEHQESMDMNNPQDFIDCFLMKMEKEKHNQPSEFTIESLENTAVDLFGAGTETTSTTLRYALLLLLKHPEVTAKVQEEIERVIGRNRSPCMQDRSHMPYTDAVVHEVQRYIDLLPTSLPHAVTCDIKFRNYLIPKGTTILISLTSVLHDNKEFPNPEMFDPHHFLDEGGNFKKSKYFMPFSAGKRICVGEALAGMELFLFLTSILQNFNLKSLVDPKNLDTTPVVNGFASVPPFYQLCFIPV
Cytochrome P450 3A4, sequence (P08684 whole entry): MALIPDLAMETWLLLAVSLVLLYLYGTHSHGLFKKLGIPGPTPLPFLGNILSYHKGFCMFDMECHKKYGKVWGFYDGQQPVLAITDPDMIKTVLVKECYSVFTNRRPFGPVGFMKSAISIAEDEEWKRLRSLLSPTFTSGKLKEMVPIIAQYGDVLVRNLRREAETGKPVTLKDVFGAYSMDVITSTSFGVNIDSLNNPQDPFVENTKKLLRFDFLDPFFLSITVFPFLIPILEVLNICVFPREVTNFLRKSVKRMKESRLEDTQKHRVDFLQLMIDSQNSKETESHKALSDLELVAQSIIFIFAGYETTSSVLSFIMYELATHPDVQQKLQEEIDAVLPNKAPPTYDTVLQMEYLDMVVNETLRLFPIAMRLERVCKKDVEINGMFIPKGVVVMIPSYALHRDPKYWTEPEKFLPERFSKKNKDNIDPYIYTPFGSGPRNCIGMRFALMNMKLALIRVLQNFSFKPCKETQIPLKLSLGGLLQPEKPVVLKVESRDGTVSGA
Cytochrome P450 2D6, sequence (P10635 whole entry): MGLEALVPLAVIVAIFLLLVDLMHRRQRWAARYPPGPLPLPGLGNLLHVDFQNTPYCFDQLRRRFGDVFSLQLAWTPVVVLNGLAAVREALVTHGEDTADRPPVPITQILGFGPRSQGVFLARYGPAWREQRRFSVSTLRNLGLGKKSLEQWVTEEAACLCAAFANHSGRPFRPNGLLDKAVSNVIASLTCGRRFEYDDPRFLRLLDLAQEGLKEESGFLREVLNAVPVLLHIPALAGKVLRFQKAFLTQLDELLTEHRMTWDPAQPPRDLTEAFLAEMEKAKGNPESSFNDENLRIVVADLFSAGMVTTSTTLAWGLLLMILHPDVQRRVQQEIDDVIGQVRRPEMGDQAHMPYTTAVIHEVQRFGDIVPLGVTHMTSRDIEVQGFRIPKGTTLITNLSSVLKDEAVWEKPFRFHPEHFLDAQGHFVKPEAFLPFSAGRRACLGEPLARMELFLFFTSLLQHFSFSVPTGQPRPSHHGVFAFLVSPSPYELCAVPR

In the case of `COC(=O)Nc1c(N)nc(-c2nn(Cc3ccccc3F)c3ncc(F)cc23)nc1N` [VERICIGUAT], the IC50 [1] is reported as > 50 µM, the Activity [2] is reported as “Dose-dependent effect” and the bioavailability [3] is reported as 65%. For the same compound, the Activity [4] was “Active”, the IC50 [5] was > 50 µM and the clearance [6] was 5 mL/min/kg. For the same compound, the Activity [7] was “Dose-dependent effect”, the Vd [8] was 1.4 L/kg and the IC50 [9] was 3.07 µM. The IC50 [10] was > 50 µM, the IC50 [11] was > 50 µM and the IC50 [12] was > 50 µM. The Activity [13] was “Non-Toxic” and the IC50 [14] was > 50 µM.
